Laboratory results as given in ChEMBL document CHEMBL1151950, “Antioxidant phenylethanoid glycosides and a neolignan from Jacaranda caucana” (J Nat Prod, 2009).

Columns and labels:
[1] = DPPH radical scavenging activity assessed as ratio of antioxidant concentration to drug level causing 50% decrease in DPPH level at steady state by microplate assay
[2] = Antioxidant activity assessed as protection against peroxyl radical-induced alkaline phosphatase activity loss by microplate assay; type: functional
Procedure, shortened: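 Pure compounds were tested in the microplate alkaline phosphatase (ALP) oxidation-protection assay. The reported value is EC50, the antioxidant concentration that protects ALP by 50% from peroxyl radical-induced loss of activity.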

| Compound | Ratio [1] | EC50 [2] |
| --- | --- | --- |
| C[C@@H]1O[C@@H](O[C@@H]2[C@@H](O)[C@H](OCCc3ccc(O)c(O)c3)O[C@H](COC(=O)C[C@]3(O)CC[C@@H](O)CC3)[C@H]2OC(=O)/C=C/c2ccc(O)c(O)c2)[C@H](O)[C@H](O)[C@H]1O | 0.098 | 1270 nM |
| C[C@@H]1O[C@@H](O[C@@H]2[C@@H](O)[C@H](OCCc3ccc(O)c(O)c3)O[C@H](COC(=O)CC3(O)CCC(=O)CC3)[C@H]2OC(=O)/C=C/c2ccc(O)c(O)c2)[C@H](O)[C@H](O)[C@H]1O | 0.079 | 1270 nM |
| COc1cc([C@H]2Oc3c(OC)cc([C@@H](O)[C@@H](O)CO)cc3[C@@H]2CO)ccc1O[C@@H]1O[C@@H](C)[C@H](O)[C@@H](O)[C@H]1O | 1.84 | 9070 nM |
| C[C@@H]1O[C@@H](O[C@@H]2[C@@H](O)[C@H](OCCc3ccc(O)c(O)c3)O[C@H](CO)[C@H]2OC(=O)/C=C/c2ccc(O)c(O)c2)[C@H](O)[C@H](O)[C@H]1O [ACETOSIDE] | 0.078 | 1040 nM |
| C[C@@H]1O[C@@H](O[C@@H]2[C@@H](O)[C@H](OCCc3ccc(O)c(O)c3)O[C@H](COC(=O)/C=C/c3ccc(O)c(O)c3)[C@H]2O)[C@H](O)[C@H](O)[C@H]1O [ISOACTEOSIDE] | 0.07 | 1200 nM |
| COc1ccc(CCO[C@@H]2O[C@H](CO)[C@@H](OC(=O)/C=C/c3ccc(O)c(O)c3)[C@H](O[C@@H]3O[C@@H](C)[C@H](O)[C@@H](O)[C@H]3O)[C@H]2O)cc1O [JIONOSIDE D] | 0.17 | 1100 nM |
| COc1ccc(CCO[C@@H]2O[C@H](CO)[C@@H](OC(=O)/C=C/c3ccc(O)c(OC)c3)[C@H](O[C@@H]3O[C@@H](C)[C@H](O)[C@@H](O)[C@H]3O)[C@H]2O)cc1O [MARTYNOSIDE A] | 0.38 | 2420 nM |
| O=C(O)c1ccc(O)c(O)c1 [PROTOCATECHUIC ACID] | 0.23 | 2560 nM |
| O=c1c(O)c(-c2ccc(O)c(O)c2)oc2cc(O)cc(O)c12 [QUERCETIN] | 0.09 | 1000 nM |
